This note sets out measurements from ChEMBL document CHEMBL1150877, “Total synthesis and biological activities of (+)- and (-)-boscialin and their 1'-epimers” (J Nat Prod, 1998).

In brackets after ≈: the same amount, converted by molar mass. Activity calls are given as the source filed them.

The subject of data set [1] is Staphylococcus epidermidis. Description: Antimicrobial activity against Staphylococcus epidermis ATCC 12228 after 24 hrs by agar diffusion assay. The data set is classed as functional. In outline:
(§1)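 Overnight cultures were diluted in 0.9% NaCl and mixed into molten casein soymeal peptone agar at a final 5 × 10⁴–10⁵ CFU/mL, which was layered onto agar plates. Test substances (100 µL of 1 mg/mL in H2O) were placed in 1 cm wells. Plates were incubated at 37 °C for 24 h, and inhibition zone diameters were measured.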
On the technique in general: Agar diffusion results depend on both activity and mobility in agar.

Another data set relates to Trypanosoma cruzi. Description: Antitrypanosomal activity against Trypanosoma cruzi MHOM/Br/OO/Y trypomastigotes up to 100 ug/ml after 5 days.
For data set [2], the system named is Corynebacterium minutissimum. In words: Antimicrobial activity against Corynebacterium minutissium ATCC 23348 after 24 hrs by agar diffusion assay. The data set is classed as functional. The essentials: as §1
Data set [3] can be described thus: (§2) Cytotoxicity against human HT-29 cells. The data set is classed as cell-based. The note with it: human, HT-29 cells; read-out: MIC. The essentials:
(§3)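 HT-29 cells were seeded at 5000 cells/100 µL in MEM with 10% heat-inactivated FCS at 37 °C and 5% CO2. They were exposed for 72 h to threefold dilutions starting at […], with 1% DMSO final. MIC was read microscopically, and IC50 came from Alamar Blue fluorescence after 2 h by linear interpolation.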

In the next data set the test system is HT-29. The data set is described as §2. In kind it is cell-based. Conditions: Homo sapiens, HT-29. The essentials: as §3
A short description of data set [4]: Selectivity index, ratio of IC50 for human HT29 cells to IC50 for Trypanosoma brucei rhodesiense STIB 900. In kind it is toxicity, cell-based, HT-29. The note with it: HT29 cells versus Trypanosoma brucei rhodesiense STIB 900, read-out: Ratio IC50. In outline:
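The index was calculated as the HT-29 IC50 divided by the T. b. rhodesiense IC50. Both IC50s came from 72 h exposures read by Alamar Blue fluorescence, with linear interpolation.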

The test system of data set [5] is Trypanosoma brucei rhodesiense. In words: Antitrypanosomal activity against blood stream form of Trypanosoma brucei rhodesiense STIB 900 at 100 ug/ml. In kind it is functional, organism-based.
In another data set the test system is Staphylococcus aureus. Description: Antimicrobial activity against Staphylococcus aureus ATCC 9144 after 24 hrs by agar diffusion assay. In kind it is functional. In outline:
as §1

The next data set deals with Corynebacterium xerosis. Description: Antimicrobial activity against Corynebacterium xerosis ATCC 373 after 24 hrs by agar diffusion assay. The data set is classed as functional. In outline:
as §1

A further data set relates to Candida albicans. Description: Antimicrobial activity against Candida albicans ATCC 10231 after 24 hrs by agar diffusion assay. In kind it is functional. The essentials:
as §1

Another data set has as its system Leishmania donovani. Description: Antileishmanial activity against Leishmania donovani MHOM/ET/67/L82 infected in mouse peritoneal macrophages after 5 days.
The test system of a further data set is Escherichia coli. Description: Antimicrobial activity against Escherichia coli NCTC 8196 after 24 hrs by agar diffusion assay. The data set is classed as functional. In outline:
as §1

Data set [6] concerns Trypanosoma brucei rhodesiense. Description: Antitrypanosomal activity against blood stream form of Trypanosoma brucei rhodesiense STIB 900. In kind it is functional, organism-based. The essentials: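 Bloodstream-form trypanosomes at 200 cells/100 µL were exposed for 72 h to threefold dilutions starting at 100 µg/mL, with 1% DMSO final. MIC was read microscopically as the lowest concentration with no normally shaped or motile cells. For IC50, Alamar Blue was added for a further 2 h, fluorescence was measured, and values were obtained by linear interpolation.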

The term IC50 denotes the concentration that inhibits the measured activity by half. By MIC is commonly meant the smallest concentration in the dilution series that meets the test's criterion for growth inhibition. As for `CC(=O)/C=C/[C@]1(O)[C@@H](C)C[C@@H](O)CC1(C)C`, the “inhibition zone (IZ)” value in data set [1] came to 8 mm; in data set [2] it was 18 mm; in the data set on Staphylococcus aureus, 10.5 mm; with Corynebacterium xerosis, 13 mm; with Candida albicans, 4.5 mm; in the data set with Escherichia coli, 2 mm. Further, the outcome (in the data set with Trypanosoma cruzi; in data set [5]; in the data set with Leishmania donovani) was inactive. In addition, the MCC in [3] was 56 µg/mL. Moreover, the concentration for half-maximal inhibition (IC50) with HT-29 turned out to be 8.1 µg/mL (≈ 35.8 µM); in data set [6], 31 µg/mL (≈ 137 µM). In addition, the selectivity ratio in data set [4] was 0.3. In data set [6], this compound yielded a minimum inhibitory concentration (MIC) of 100 µg/mL (≈ 442 µM).

Consider `CC(=O)/C=C/[C@@]1(O)[C@@H](C)C[C@@H](O)CC1(C)C`, for which the “inhibition zone (IZ)” value was 0 mm in [1]; 5 mm in [2]; 3 mm in the data set with Staphylococcus aureus; 3 mm in the data set on Corynebacterium xerosis; 5 mm in the data set with Candida albicans; 1 mm in the data set on Escherichia coli. The result (with Trypanosoma cruzi; in data set [5]) was inactive. Further, the MCC in [3] was over 100 µg/mL. The IC50 in the data set with HT-29 came to 17 µg/mL (≈ 75.1 µM); with Leishmania donovani (5 d) it was 77 µg/mL (≈ 340 µM); in data set [6], 18 µg/mL (≈ 79.5 µM). In addition, the selectivity ratio in data set [4] was 1. This compound also came in with an MIC in data set [6] of 100 µg/mL (≈ 442 µM).

In the case of `CC(=O)/C=C/[C@@]1(O)[C@H](C)C[C@H](O)CC1(C)C` [BOSCIALIN], the “inhibition zone (IZ)” value in data set [1] turned out to be 0 mm; in data set [2], 9.5 mm; in the data set on Staphylococcus aureus, 2.5 mm; with Corynebacterium xerosis, 2 mm; in the data set with Candida albicans, 4 mm; in the data set on Escherichia coli, 1 mm. Also, the result in the data set on Trypanosoma cruzi and in the data set on Leishmania donovani was inactive. For the same compound, the MCC in data set [3] was over 100 µg/mL. In addition, the IC50 turned out to be 43 µg/mL (≈ 190 µM) in the data set with HT-29, 1.9 µg/mL (≈ 8.4 µM) in data set [5] and 1.9 µg/mL (≈ 8.4 µM) in data set [6]. Moreover, in [4], the selectivity ratio was 23. For the same compound, the MIC in data set [5] and in [6] was 11 µg/mL (≈ 48.6 µM) in each case.

As to `CC(=O)/C=C/[C@]1(O)[C@H](C)C[C@H](O)CC1(C)C` [EPIBOSCIALIN], the “inhibition zone (IZ)” value is 8 mm in [1]; 20 mm in data set [2]; 10 mm in the data set with Staphylococcus aureus; 12 mm with Corynebacterium xerosis; 15.5 mm in the data set on Candida albicans; 1.5 mm in the data set on Escherichia coli. Moreover, the outcome in the data set with Trypanosoma cruzi and with Leishmania donovani was inactive. Also, the MCC in data set [3] amounted to 56 µg/mL. The IC50 with HT-29 turned out to be 8.5 µg/mL (≈ 37.6 µM); in [5], 0.9 µg/mL (≈ 3.98 µM); in data set [6], 0.9 µg/mL (≈ 3.98 µM). For the same compound, the selectivity ratio in [4] turned out to be 9.4. Moreover, the minimum inhibitory concentration (MIC) in [5] and in data set [6] was 3.7 µg/mL (≈ 16.3 µM) throughout.

Take `Nc1nc(N)nc(Nc2ccc([As]3SCC(CO)S3)cc2)n1` (stereo not drawn) [MELARSOPROL]: in data set [3], the MCC was 11 µg/mL. The same compound showed an IC50 in the data set on HT-29 of 3.6 µg/mL. Moreover, the selectivity ratio in data set [4] is 9000. Moreover, in data set [6], the IC50 stood at 0.0004 µg/mL and the MIC is 0.011 µg/mL.
